Compound activity (PubChem)
Compounds with a hit are over-represented: about 2.2% of the library has one in this group of screens.
KLK7 zymogen act – activates the human kallikrein-7 zymogen. activation, % at 7 µM. P49862. purified proKLK7, EDANS-DABCYL substrate fluorescence; 100% is mature enzyme control, 0% vehicle. 0.9% of 370,000 active;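 active = activation above the mean of all tested compounds plus 3 SD, computed per campaign excluding outliers beyond control limits, cut at about 13% in these data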
SKN-1 inh – inhibitors of C. elegans SKN-1; AID 624304; C. elegans VP596 Pgst-4::GFP/RFP ratio, acrylamide-induced, 24 h; 0.49% of 360,000 active; inhibition, % at 21.8 µM;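 active = interference check ratio from 0.5 to 1.5 plus GFP to RFP signal ratio inhibition reaching or exceeding a fixed threshold, cut at about 30% in these data, passing the limit was not always enough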
Neddyl block – cullin neddylation inhibition; TR-FRET cullin neddylation, biochemical; calls only at 25 µM; 0.58% of 360,000 active; AID 651699; in the data active = inhibition above about 36%
Target sequence (P61081 whole entry, looked up): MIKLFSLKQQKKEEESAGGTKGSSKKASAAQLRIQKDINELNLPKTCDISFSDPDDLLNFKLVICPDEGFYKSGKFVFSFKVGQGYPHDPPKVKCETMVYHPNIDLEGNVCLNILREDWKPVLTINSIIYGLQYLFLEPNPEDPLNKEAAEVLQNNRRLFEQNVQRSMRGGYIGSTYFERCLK
Target sequence (Q13564 whole entry, looked up): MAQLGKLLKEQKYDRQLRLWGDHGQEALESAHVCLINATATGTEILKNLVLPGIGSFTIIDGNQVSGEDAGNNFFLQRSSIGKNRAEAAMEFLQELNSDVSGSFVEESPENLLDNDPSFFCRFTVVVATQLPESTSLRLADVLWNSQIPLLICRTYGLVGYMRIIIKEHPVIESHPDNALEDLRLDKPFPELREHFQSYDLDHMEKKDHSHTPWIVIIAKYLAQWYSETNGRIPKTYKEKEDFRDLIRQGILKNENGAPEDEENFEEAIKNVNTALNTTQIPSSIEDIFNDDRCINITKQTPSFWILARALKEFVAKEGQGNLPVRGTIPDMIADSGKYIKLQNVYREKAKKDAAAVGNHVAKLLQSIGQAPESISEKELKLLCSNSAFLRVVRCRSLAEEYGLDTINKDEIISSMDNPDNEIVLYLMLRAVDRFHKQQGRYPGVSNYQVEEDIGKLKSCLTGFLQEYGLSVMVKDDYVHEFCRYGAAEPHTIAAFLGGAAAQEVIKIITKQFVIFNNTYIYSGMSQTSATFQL
DDE Tn6 FP inh – DD(E)-Tn6 binding inhibition, primary FP screen; P02675; Fibrin DD(E) TRITC-Tn6 fluorescence polarization displacement; inhibition, % at 8.3 µM; 0.21% of 370,000 active;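 active = inhibition above a per-campaign cutoff: mean of compounds within control limits plus 3 SD, cut at about 15% in these data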
MT1-MMP act inh – MT1-MMP (human) activation inhibition. P50281. HT1080 RFP-PRO-GFP cells, GFP/RFP ratio fluorescence, overnight; percent of plate control window, DMSO zero. GFP/RFP ratio change, % at 20 µM. 0.061% of 360,000 active;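 active = GFP/RFP ratio change of at least 30% with cell ATP level not reduced by more than half and red fluorescence within 50% of control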
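Assay system: HT1080 cells carrying an RFP-PRO-GFP reporter | Dosing: Single dose of 20 µM compound, 1% DMSO final | Incubation: Cells overnight before dosing, compound overnight, 37 °C, 5% CO2 | Evaluation: GFP/RFP fluorescence ratio | Control set: DMSO and RFP-L50D-GFP cell wells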
Tn7 DDE FP – DD(E)-Tn7 binding inhibition, primary FP screen | inhibition, % at 8.3 µM | FP displacement of FITC-Tn7 peptide from fibrin DD(E); 0% = median of compound wells per plate | AID 720508 | 0.13% of 370,000 active | P02675;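 active = inhibition above the mean of compounds falling within the control limits plus 3 SD of them, cut at about 14% in these data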
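Assay system: Human clot-derived fibrin DD(E) complex | Buffer or medium: Tris/NaCl/CaCl2 buffer, pH 7.8 | Repeats: One replicate per compound | Benchmarks: Aha-Tn7 high control | Measure: % inhibition scaled between sample-field median and high-control FP | Schedule: 10 min plus 3 h, room temperature | Signal: Fluorescence polarization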
proKLK7 act conf – confirmation of human kallikrein-7 zymogen activators; activation, % at 7 µM; purified proKLK7, EDANS-DABCYL substrate fluorescence; scaled: vehicle 0, mature enzyme 100; 68% of 3,200 active; shares compounds with KLK7 zymogen act; AID 686949;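 active = activation, as change over the incubation, above the mean of all tested compounds plus 3 SD, cut at about 13% in these data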
EDANS-DABCYL int – fluorescence interference counter-screen for KLK7 activators | shares compounds with KLK7 zymogen act | EDANS-DABCYL substrate fluorescence interference, no enzyme, 4 h; solvent 0%, active enzyme control 100% | activation, % at 7 µM | 80% of 3,200 active | AID 686952;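 active = activation above the all-compound mean plus 3 SD, ignoring values outside control-based bounds, cut at about 4.8% in these data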;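 also: value is the 4 h activation minus the activation read at time zero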
K7 EDANS ctr – optically interferes with EDANS-DABCYL fluorescence, kallikrein-7 activator counter-screen. shares compounds with KLK7 zymogen act. EDANS-DABCYL peptide fluorescence interference, no enzyme. EC50, µM. 20% of 250 active. AID 720493;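 active = compounds that raise the fluorescence signal in this interference counterscreen, with EC50 at or below 10 µM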;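 also: intact quenched peptide substrate alone read at 355 nm excitation and 520 nm emission; signal is fluorescence gain from T0 to T4 after four hours at room temperature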
Hits are given with their value; i = inactive; nt = no result shown.

SMILES	KLK7 zymogen act	SKN-1 inh	Neddyl block	DDE Tn6 FP inh	MT1-MMP act inh	Tn7 DDE FP	proKLK7 act conf	EDANS-DABCYL int	others
COc1ccc(C(C)=O)cc1COC(=O)CNC(=O)c1cc(C)cc(C)c1	i	i	i	i	i	i	nt	nt
CCOC(=O)N1CCN(C(=O)COc2ccc3c(c2)C(=O)CC2(CCN(C(C)=O)CC2)O3)CC1	25.5	i	nt	i	i	i	70.7	74.8
CCCc1cc(NCCCCO)n2c(nc3ccccc32)c1C#N	25.4	i	nt	i	i	i	i	i
Cc1oc2cc(O)ccc2c(=O)c1N1C(=O)c2ccccc2C1=O	343.8	i	i	i	i	i	297.5	301.0
COc1ccc(COc2cc(-c3cccc(OC)c3)nc3ccc(N)cc23)cc1	58.8	i	nt	i	i	i	i	i
CCN(CC)CCN(CC(=O)N(C1CCCCC1)C1CCCCC1)C(=O)c1cccnc1	i	i	i	i	i	i	nt	nt
CCOC(=O)N1CCN(C(=O)c2ccc3nc4ccsc4c(=O)n3c2)CC1	14.5	i	nt	i	i	i	24.8	20.4	K7 EDANS ctr=i
O=C(C1CCN(S(=O)(=O)c2ccc(Cl)cc2)CC1)N1CCCCCCC1	i	i	i	i	i	i	nt	nt
COC(=O)[C@]12C=CCN1[C@H](c1ccc(OC)c(OC)c1)c1c(c3ccccc3n1S(=O)(=O)c1ccc(C)cc1)C2	i	nt	nt	i	nt	i	nt	nt
CCNC(=O)N1CCCC(C(=O)c2ccc3cc(OC)ccc3c2)C1 (stereo not drawn)	i	i	nt	i	i	i	nt	nt
COc1ccc(OC)c(/C=C/C(=O)N2C(=O)c3cccc(N)c3C2=O)c1	44.2	i	nt	i	i	i	654.5	689.4
CCc1ccc(/C=C2\Oc3cc(OS(C)(=O)=O)ccc3C2=O)cc1	i	i	i	i	i	i	nt	nt
CS(=O)(=O)N1CCN(c2ccccc2NC(=O)c2ccc([N+](=O)[O-])o2)CC1	i	i	i	i	i	i	nt	nt
O=C1CC(O)(C(F)(F)F)Oc2c1ccc1ccccc21 (stereo not drawn)	54	i	nt	i	i	i	i	5.3
CCCN1CCC2(CC1)C(C#N)=C(N)Oc1c2sc2nc(C)cc(C)c12	i	i	i	i	i	i	nt	nt
CSc1nc(N2CCOCC2)nc2ccc(C)cc12	34.9	i	nt	i	i	i	i	i
O=C(c1nc2nc(-c3cccs3)cc(C(F)(F)F)n2n1)N1CCN(Cc2ccccc2)CC1	26.4	i	nt	i	i	i	i	i
COc1ccc(C2Nc3cccc4cccc(c34)N2)cc1Br	i	i	i	i	i	i	nt	nt
COc1ccc(-c2cc(C(=O)N/N=C(\C)c3cccnc3)c3ccccc3n2)cc1	37.4	i	nt	i	i	i	i	i
O=C(Cc1ccc(Cl)cc1)Nc1ccc2oc(=O)ccc2c1	i	i	i	i	i	i	nt	nt
CCOC(=O)c1ccc(Nc2ncnc3ccc(C)cc23)cc1	i	i	nt	i	i	i	nt	nt
O=C(N/N=C/c1cc2c(cc1Br)OCO2)c1c[nH]c2ccccc12	14.8	i	i	i	i	i	i	i
Clc1ccc(-c2cnc3cccnn23)cc1	32	i	nt	i	i	i	37	22	K7 EDANS ctr=i
O=C(Cn1cnc2ccccc2c1=O)Nc1nnc(SCc2ccc(Cl)cc2)s1	i	i	i	i	i	i	nt	nt
CNC(=O)CC(C(=O)O)c1ccc(OCC(C)C)cc1 (stereo not drawn)	i	i	i	i	i	i	nt	nt
Cc1oc2cc(O)ccc2c(=O)c1Oc1ccccc1	54.1	i	nt	i	i	i	73.8	75.3
FCCCOc1ccc(-c2nccc(-c3ccc(F)cc3)n2)cc1	i	i	i	i	i	i	nt	nt
